Two compounds from ChEMBL document CHEMBL3785055, “Arginine-linked neomycin B dimers: synthesis, rRNA binding, and resistance enzyme activity” (Medchemcomm, 2016) can be followed below.

≈ marks a conversion by molar mass, not a printed value. Calls of active or inactive are those of the source. The rule behind the calls is not given here.

Experiment [1] relates to Escherichia coli. In words: Displacement of F-NEO from Escherichia coli rRNA A-site at 0.1 uM by fluorescence assay. In short, it runs like this:
(§1)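 Single-point competitive screen: compound at 0.1 μM added to 0.1 μM F-NEO:A-site RNA complex. Displacement read as emission increase over complex alone (ΔF), expressed as % of fluorescence of 0.1 μM F-NEO. Buffer 10 mM HEPES, 50 mM NaCl, 0.4 mM EDTA, pH 7.0; at least duplicates.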

The next experiment is filed under the species Homo sapiens. In words: Displacement of F-NEO from human rRNA A-site at 0.1 uM by fluorescence assay. In short, it runs like this: as §1
Another experiment concerns Bacillus cereus. In words: Antibacterial activity against Bacillus cereus ATCC 11778 after 16 to 20 hrs by MTT assay. It counts as functional. An outline of the steps: (§2)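 Strains grown in LB 24 h at 37 °C, 250 rpm; overnight culture diluted 1:1000, grown 4 h, diluted 1:1000 again and added to microplates. Incubation 16–20 h at 37 °C; growth read visually and with MTT (1 mg/mL).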

In experiment [2] the test system is Staphylococcus epidermidis. In words: Antibacterial activity against Staphylococcus epidermidis ATCC 12228 after 16 to 20 hrs by MTT assay. It is filed as functional. In short, it runs like this:
as §2
Background: Tetrazolium dyes change colour on reduction, which living cells bring about.

Experiment [3] deals with Staphylococcus aureus. In words: Antibacterial activity against Staphylococcus aureus ATCC 25923 after 16 to 20 hrs by MTT assay. It is filed as functional. In short, it runs like this:
as §2

Experiment [4] in a line: Displacement of F-NEO from Escherichia coli rRNA A-site by fluorescence assay.
A short description of experiment [5]: Displacement of F-NEO from human rRNA A-site by fluorescence assay.
A short description of experiment [6]: Selectivity factor, ratio of IC50 for human rRNA A-site to IC50 for Escherichia coli rRNA A-site. An outline of the steps: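 Ratio from F-NEO displacement titrations, 0.002–2.0 μM compound against 0.1 μM F-NEO:A-site complex (485/535 nm). Measured IC50 stands in for the unmeasurable competition constants in Kd(human)/Kd(E. coli) = 5.75 × K(E. coli)/K(human). Buffer 10 mM HEPES, 50 mM NaCl, 0.4 mM EDTA, pH 7.0.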

The test system of experiment [7] is Escherichia coli. In words: Activity at Escherichia coli AAC(3)-4 at 100 uM in presence of AcCoA by Ellmans method relative to NEO. In short, it runs like this:
(§3)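 Acetylation followed by Ellman's method at 412 nm, 2 mM DTNB, 100 μM compound, 25 °C, triplicate, rates normalized to NEO. AcCoA 500 μM for Eis, 150 μM for AAC(3)-IV; enzyme 0.5 μM for Eis, 0.125 μM for AAC(3)-IV; 50 mM buffer.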

Experiment [8] concerns Staphylococcus aureus. In words: Activity at Staphylococcus aureus APH(2'')-1a at 100 uM in presence of […] by […] relative to NEO. A general note: In Ellman's method for cholinesterases, released thiocholine reacts with DTNB.
Experiment [9] has as its system Mycobacterium tuberculosis. In words: Activity at Mycobacterium tuberculosis AAC(2')-1c at 100 uM in presence of AcCoA by Ellmans method relative to NEO. In short, it runs like this: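 N-acetylation by AAC(2')-Ic (0.125 μM enzyme) of 100 μM compound with 150 μM AcCoA and 2 mM DTNB in 100 mM buffer, 25 °C. Thiol release followed at 412 nm (ε = 14,150 M⁻¹cm⁻¹). Rates normalized to neomycin B, triplicate.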

The test system of experiment [10] is Staphylococcus aureus. In words: Activity at Staphylococcus aureus AAC(6')-1e/APH(2'')-1a in presence of AcCoA by Ellmans method relative to NEO.
The nature of experiment [11]: Activity at APH(3')-1a (unknown origin) at 100 uM in presence of […] by […] relative to NEO.
Experiment [12] can be described thus: Activity at Eis (unknown origin) at 100 uM in presence of AcCoA by Ellmans method relative to NEO. An outline of the steps:
as §3

For `N=C(N)NCCC[C@H](N)C(=O)NCCCn1cc(-c2cccc(-c3cn(CCCNC(=O)[C@@H](N)CCCNC(=N)N)nn3)c2)nn1`, the outcome with Escherichia coli [1] and in the experiment listed under Homo sapiens was inactive.
Broadly, the MIC is the least concentration at which growth counts as inhibited. In general, IC50 refers to the midpoint of a concentration-inhibition curve. On to `NC[C@@H]1O[C@@H](O[C@H]2[C@H](O[C@H]3O[C@@H](Cn4cc(-c5cc(C(=O)O)cc(-c6cn(C[C@H]7O[C@@H](O[C@@H]8[C@@H](O)[C@H](N)C[C@H](N)[C@H]8O[C@@H]8O[C@@H](CN)[C@H](O)[C@@H](O)[C@@H]8N)[C@H](O)[C@@H]7O[C@H]7O[C@@H](CN)[C@@H](O)[C@H](O)[C@H]7N)nn6)c5)nn4)[C@H](O[C@H]4O[C@@H](CN)[C@@H](O)[C@H](O)[C@H]4N)[C@@H]3O)[C@@H](O)[C@H](N)C[C@@H]2N)[C@@H](N)[C@H](O)[C@H]1O` (stereo in doubt), for which the minimum inhibitory concentration (MIC) in the experiment with Bacillus cereus amounted to 3 µM (≈ 4.35 µg/mL); in experiment [2] it was 13 µM (≈ 18.8 µg/mL); in the experiment with Staphylococcus aureus [3], 13 µM (≈ 18.8 µg/mL). For the same compound, the IC50 in [4] is 51 µM; in [5], 50 µM. For the same compound, in [6], the Ratio IC50 was determined as 5.6. Further, the outcome with Escherichia coli [7] was Active. Besides, the outcome (in the experiment with Staphylococcus aureus [8]; in [9]; in the experiment with Staphylococcus aureus [10]; in experiment [11]; in [12]) was inactive.
